{"source": "ChEMBL document CHEMBL1155777", "about": "“Increased survival after gemfibrozil treatment of severe mouse influenza” (Antimicrob Agents Chemother, 2007)", "key": {"H2N2 subtype [1]": {"tested_on": "H2N2 subtype", "assay": "Antiviral activity against Influenza A virus (A/Japan/305/57(H2N2)) infected BALB/c mouse assessed as infection-induced weight loss at 40 mg/kg, ip administered once daily from day 4 to 10 post viral challenge measured on day 10 postinfection", "type": "functional, Influenza A virus (A/Japan/305/1957(H2N2))", "settings": "route intraperitoneal", "outline": "(§1)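 Gemfibrozil in 100% propylene glycol, 10 µl/mouse i.p., once daily days 4–10 after virus exposure; vehicle-only controls on the same days. Mice weighed before infection, then daily days 4–12 inclusive; loss tracked against pre-infection weight.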"}, "H2N2 subtype [2]": {"tested_on": "H2N2 subtype", "assay": "Antiviral activity against Influenza A virus (A/Japan/305/57(H2N2)) infected BALB/c mouse assessed as infection-induced weight loss at 60 mg/kg, ip administered once daily from day 4 to 10 post viral challenge measured on day 12 postinfection", "type": "functional, Influenza A virus (A/Japan/305/1957(H2N2))", "settings": "route intraperitoneal", "outline": "as §1"}, "H2N2 subtype [3]": {"tested_on": "H2N2 subtype", "assay": "Antiviral activity against Influenza A virus (A/Japan/305/57(H2N2)) infected BALB/c mouse assessed as infection-induced weight loss at 40 mg/kg, ip administered once daily from day 4 to 10 post viral challenge measured on day 8 postinfection", "type": "functional, Influenza A virus (A/Japan/305/1957(H2N2))", "settings": "route intraperitoneal", "outline": "as §1"}, "H2N2 subtype [4]": {"tested_on": "H2N2 subtype", "assay": "Antiviral activity against Influenza A virus (A/Japan/305/57(H2N2)) infected BALB/c mouse assessed as mouse survival at 20 mg/kg, ip administered once daily from day 4 to 10 post viral challenge", "type": "functional, Influenza A virus (A/Japan/305/1957(H2N2))", "settings": "96 h, route intraperitoneal", "outline": "(§2)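 Propylene glycol vehicle, 10 µl/mouse i.p., once daily days 4–10 post-infection; vehicle controls. Survival followed 30 days. 20/40/60 mg/kg in one experiment (n = 9–10 per group); 60 mg/kg also pooled from four experiments (vehicle n = 50, drug n = 46). Log rank test on survival time; Cox proportional hazards model for hazard ratios.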"}, "Mus musculus [5]": {"tested_on": "Mus musculus", "assay": "Increase in survival of LPS-induced BALB/c mouse severe systemic infection model at 60 mg/kg, ip administered as single dose 1 hr before LPS challenge", "type": "functional", "settings": "route intraperitoneal", "outline": "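LPS (E. coli O111:B4) 30 mg/kg i.p.; single 60 mg/kg i.p. dose in propylene glycol given 1 h before LPS; vehicle-only controls. n = 20 per group, single experiment; survival followed 14 days; log rank test.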"}, "H2N2 subtype [6]": {"tested_on": "H2N2 subtype", "assay": "Antiviral activity against Influenza A virus (A/Japan/305/57(H2N2)) infected BALB/c mouse assessed as infection-induced weight loss at 40 mg/kg, ip administered once daily from day 4 to 10 post viral challenge measured on day 12 postinfection", "type": "functional, Influenza A virus (A/Japan/305/1957(H2N2))", "settings": "route intraperitoneal", "outline": "as §1"}, "H2N2 subtype [7]": {"tested_on": "H2N2 subtype", "assay": "Antiviral activity against Influenza A virus (A/Japan/305/57(H2N2)) infected BALB/c mouse assessed as infection-induced weight loss at 60 mg/kg, ip administered once daily from day 4 to 10 post viral challenge measured on day 8 postinfection", "type": "functional, Influenza A virus (A/Japan/305/1957(H2N2))", "settings": "route intraperitoneal", "outline": "as §1"}, "H2N2 subtype [8]": {"tested_on": "H2N2 subtype", "assay": "Antiviral activity against Influenza A virus (A/Japan/305/57(H2N2)) infected BALB/c mouse assessed as infection-induced weight loss at 20 mg/kg, ip administered once daily from day 4 to 10 post viral challenge measured on day 4 postinfection", "type": "functional, Influenza A virus (A/Japan/305/1957(H2N2))", "settings": "route intraperitoneal", "outline": "as §1"}, "Mus musculus [9]": {"tested_on": "Mus musculus", "assay": "Increase in survival of LPS-induced BALB/c mouse severe systemic infection model at 60 mg/kg, ip administered as single dose 2 hrs before LPS challenge", "type": "functional", "settings": "route intraperitoneal"}, "H2N2 subtype [10]": {"tested_on": "H2N2 subtype", "assay": "Antiviral activity against Influenza A virus (A/Japan/305/57(H2N2)) infected BALB/c mouse assessed as infection-induced weight loss at 60 mg/kg, ip administered once daily from day 4 to 10 post viral challenge measured on day 4 postinfection", "type": "functional, Influenza A virus (A/Japan/305/1957(H2N2))", "settings": "route intraperitoneal", "outline": "as §1"}, "H2N2 subtype [11]": {"tested_on": "H2N2 subtype", "assay": "Antiviral activity against Influenza A virus (A/Japan/305/57(H2N2)) infected BALB/c mouse assessed as infection-induced weight loss at 20 mg/kg, ip administered once daily from day 4 to 10 post viral challenge measured on day 12 postinfection", "type": "functional, Influenza A virus (A/Japan/305/1957(H2N2))", "settings": "route intraperitoneal", "outline": "as §1"}, "H2N2 subtype [12]": {"tested_on": "H2N2 subtype", "assay": "Antiviral activity against Influenza A virus (A/Japan/305/57(H2N2)) infected BALB/c mouse assessed as mouse survival at 60 mg/kg, ip administered once daily from day 4 to 10 post viral challenge", "type": "functional, Influenza A virus (A/Japan/305/1957(H2N2))", "settings": "96 h, route intraperitoneal", "outline": "as §2"}, "H2N2 subtype [13]": {"tested_on": "H2N2 subtype", "assay": "Antiviral activity against Influenza A virus (A/Japan/305/57(H2N2)) infected BALB/c mouse assessed as infection-induced weight loss at 20 mg/kg, ip administered once daily from day 4 to 10 post viral challenge measured on day 6 postinfection", "type": "functional, Influenza A virus (A/Japan/305/1957(H2N2))", "settings": "route intraperitoneal", "outline": "as §1"}, "H2N2 subtype [14]": {"tested_on": "H2N2 subtype", "assay": "Antiviral activity against Influenza A virus (A/Japan/305/57(H2N2)) infected BALB/c mouse assessed as infection-induced weight loss at 60 mg/kg, ip administered once daily from day 4 to 10 post viral challenge measured on day 6 postinfection", "type": "functional, Influenza A virus (A/Japan/305/1957(H2N2))", "settings": "route intraperitoneal", "outline": "as §1"}, "[15]": {"assay": "Toxicity in mouse assessed as lethal dose", "type": "organism-based", "settings": "in vivo"}, "H2N2 subtype [16]": {"tested_on": "H2N2 subtype", "assay": "Antiviral activity against Influenza A virus (A/Japan/305/57(H2N2)) infected BALB/c mouse assessed as infection-induced weight loss at 60 mg/kg, ip administered once daily from day 4 to 10 post viral challenge measured on day 10 postinfection", "type": "functional, Influenza A virus (A/Japan/305/1957(H2N2))", "settings": "route intraperitoneal", "outline": "as §1"}, "H2N2 subtype [17]": {"tested_on": "H2N2 subtype", "assay": "Antiviral activity against Influenza A virus (A/Japan/305/57(H2N2)) infected BALB/c mouse assessed as infection-induced weight loss at 20 mg/kg, ip administered once daily from day 4 to 10 post viral challenge measured on day 8 postinfection", "type": "functional, Influenza A virus (A/Japan/305/1957(H2N2))", "settings": "route intraperitoneal", "outline": "as §1"}, "H2N2 subtype [18]": {"tested_on": "H2N2 subtype", "assay": "Antiviral activity against Influenza A virus (A/Japan/305/57(H2N2)) infected BALB/c mouse assessed as mouse survival at 40 mg/kg, ip administered once daily from day 4 to 10 post viral challenge", "type": "functional, Influenza A virus (A/Japan/305/1957(H2N2))", "settings": "96 h, route intraperitoneal", "outline": "as §2"}, "H2N2 subtype [19]": {"tested_on": "H2N2 subtype", "assay": "Antiviral activity against Influenza A virus (A/Japan/305/57(H2N2)) infected BALB/c mouse assessed as infection-induced weight loss at 40 mg/kg, ip administered once daily from day 4 to 10 post viral challenge measured on day 6 postinfection", "type": "functional, Influenza A virus (A/Japan/305/1957(H2N2))", "settings": "route intraperitoneal", "outline": "as §1"}, "H2N2 subtype [20]": {"tested_on": "H2N2 subtype", "assay": "Antiviral activity against Influenza A virus (A/Japan/305/57(H2N2)) infected BALB/c mouse assessed as infection-induced weight loss at 40 mg/kg, ip administered once daily from day 4 to 10 post viral challenge measured on day 4 postinfection", "type": "functional, Influenza A virus (A/Japan/305/1957(H2N2))", "settings": "route intraperitoneal", "outline": "as §1"}, "H2N2 subtype [21]": {"tested_on": "H2N2 subtype", "assay": "Antiviral activity against Influenza A virus (A/Japan/305/57(H2N2)) infected BALB/c mouse assessed as infection-induced weight loss at 20 mg/kg, ip administered once daily from day 4 to 10 post viral challenge measured on day 10 postinfection", "type": "functional, Influenza A virus (A/Japan/305/1957(H2N2))", "settings": "route intraperitoneal", "outline": "as §1"}}}
{"smiles": "Cc1ccc(C)c(OCCCC(C)(C)C(=O)O)c1", "note": "[GEMFIBROZIL]", "values": [{"measurement": "Activity", "setting": "H2N2 subtype [1]", "value": 73.4, "unit": "%"}, {"measurement": "Activity", "setting": "H2N2 subtype [2]", "value": 81.8, "unit": "%"}, {"measurement": "Activity", "setting": "H2N2 subtype [3]", "value": 72.2, "unit": "%"}, {"measurement": "survival at 20 mg/kg", "setting": "H2N2 subtype [4]", "value": 30, "unit": "%"}, {"measurement": "survival at 60 mg/kg", "setting": "Mus musculus [5]", "value": 25, "unit": "%"}, {"measurement": "Activity", "setting": "H2N2 subtype [6]", "value": 77.1, "unit": "%"}, {"measurement": "Activity", "setting": "H2N2 subtype [7]", "value": 73.2, "unit": "%"}, {"measurement": "Activity", "setting": "H2N2 subtype [8]", "value": 87.9, "unit": "%"}, {"measurement": "survival at 60 mg/kg", "setting": "Mus musculus [9]", "value": 10, "unit": "%"}, {"measurement": "Activity", "setting": "H2N2 subtype [10]", "value": 86.5, "unit": "%"}, {"measurement": "Activity", "setting": "H2N2 subtype [11]", "value": 79, "unit": "%"}, {"measurement": "survival at 60 mg/kg", "setting": "H2N2 subtype [12]", "value": 52, "unit": "%"}, {"measurement": "Activity", "setting": "H2N2 subtype [13]", "value": 77.5, "unit": "%"}, {"measurement": "Activity", "setting": "H2N2 subtype [14]", "value": 77.1, "unit": "%"}, {"measurement": "LD50", "setting": "[15]", "value": 3160, "unit": "mg/kg"}, {"measurement": "Activity", "setting": "H2N2 subtype [16]", "value": 78, "unit": "%"}, {"measurement": "Activity", "setting": "H2N2 subtype [17]", "value": 75.1, "unit": "%"}, {"measurement": "survival at 40 mg/kg", "setting": "H2N2 subtype [18]", "value": 44, "unit": "%"}, {"measurement": "Activity", "setting": "H2N2 subtype [19]", "value": 75.6, "unit": "%"}, {"measurement": "Activity", "setting": "H2N2 subtype [20]", "value": 87, "unit": "%"}, {"measurement": "Activity", "setting": "H2N2 subtype [21]", "value": 75.2, "unit": "%"}]}
